Here are results for twelve molecules from ChEMBL document CHEMBL4706580, “4-Amino-1,2,4-triazole-3-thione-derived Schiff bases as metallo-β-lactamase inhibitors” (Eur J Med Chem, 2020).

Assay [1] in a line: Inhibition of beta-lactamase CphA (unknown origin) expressed in Escherichia coli BL21(DE3) using imipenem as substrate by measuring substrate hydrolysis at 200 uM by spectrophotometric analysis.
The nature of assay [2]: Inhibition of beta-lactamase IMP-1 (unknown origin) expressed in Escherichia coli BL21(DE3) using imipenem as substrate by measuring substrate hydrolysis at 100 uM by spectrophotometric analysis. An outline of the steps: (§1)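 Purified enzyme (overproduced in E. coli BL21(DE3), pET-9a; ion-exchange and gel filtration), 1-70 nM final. Reporter substrate 150 μM imipenem, read at 300 nm, 30 °C, 50 mM HEPES pH 7.5. Single-point screen at 100 or 200 μM; Ki from v0/vi vs [I] (0.5–1,000 μM final) assuming competitive inhibition, or Dixon plot. Triplicate.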

A short description of assay [3]: Inhibition of beta-lactamase CphA (unknown origin) expressed in Escherichia coli BL21(DE3) using imipenem as substrate by measuring substrate hydrolysis at 100 uM by spectrophotometric analysis. An outline of the steps: (§2)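 Enzyme 0.2–0.8 nM in 15 mM cacodylate pH 6.5, no added zinc, pre-incubated 30 min at 21 °C with inhibitor (100 μM screen). Imipenem substrate added from 10 mM stock; hydrolysis at 300 nm, 30 °C. Residual activity vs three uninhibited samples; Ki (1–100 μM inhibitor) by Hanes linearization, competitive model. Triplicate.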

The nature of assay [4]: Inhibition of beta-lactamase VIM4 (unknown origin) expressed in Escherichia coli BL21(DE3) using imipenem as substrate by measuring substrate hydrolysis at 200 uM by spectrophotometric analysis. The method, boiled down: as §1
Assay [5] in a line: Inhibition of beta-lactamase L1 (unknown origin) expressed in Escherichia coli BL21(DE3) using nitrocefin as substrate by measuring substrate hydrolysis at 100 uM preincubated for 30 mins by spectrophotometric analysis. The method, boiled down:
(§3)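 Enzyme 0.2–0.8 nM in 25 mM HEPES pH 7.5 with 50 μM ZnCl2 final, pre-incubated 30 min at 21 °C with inhibitor (100 μM screen). Nitrocefin 100 μM final, read at 482 nm, 30 °C. Residual activity vs three uninhibited samples; Ki (1–100 μM inhibitor) from Hanes linearization, competitive model. Triplicate.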

Assay [6] in a line: Inhibition of beta-lactamase VIM4 (unknown origin) expressed in Escherichia coli BL21(DE3) using imipenem as substrate by measuring substrate hydrolysis at 100 uM by spectrophotometric analysis. An outline of the steps:
as §1

A short description of assay [7]: Inhibition of beta-lactamase NDM-1 (unknown origin) expressed in Escherichia coli LZ2310 assessed as potentiation of ceftazidime antibacterial activity by measuring ceftazidime induced diameter of inhibition zone at 40 uM incubated for 18 hrs by disk diffusion method (reference value: 15 mm). An outline of the steps:
(§4)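 Efflux-deficient E. coli LZ2310 (NorE, MdfA, AcrA knocked out) carrying pLB-II with the cloned MBL gene. Mueller-Hinton, CLSI disk diffusion; antibiotic disks (30 µg cefoxitin for VIM-2, 10 µg ampicillin for VIM-4, 30 µg ceftazidime for NDM-1/IMP-1) loaded with inhibitor in DMSO (≤15 µL). Zone diameter after 18 h, 35 ± 1 °C; DMSO and 220 µg EDTA controls. Triplicate.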

Assay [8] in a line: Inhibition of beta-lactamase VIM-2 (unknown origin) expressed in Escherichia coli LZ2310 assessed as potentiation of cefoxitin antibacterial activity by measuring cefoxitin induced diameter of inhibition zone at 40 uM incubated for 18 hrs by disk diffusion method (reference value: 14 mm). An outline of the steps:
as §4

Assay [9] in a line: Inhibition of beta-lactamase VIM4 (unknown origin) expressed in Escherichia coli BL21(DE3) using imipenem as substrate by measuring substrate hydrolysis by spectrophotometric analysis. An outline of the steps: as §1
Assay [10] can be described thus: Inhibition of beta-lactamase CphA (unknown origin) expressed in Escherichia coli BL21(DE3) using imipenem as substrate by measuring substrate hydrolysis by spectrophotometric analysis. An outline of the steps: as §2
A short description of assay [11]: Inhibition of beta-lactamase IMP-1 (unknown origin) expressed in Escherichia coli BL21(DE3) using imipenem as substrate by measuring substrate hydrolysis at 200 uM by spectrophotometric analysis. The method, boiled down: as §1
Assay [12] in a line: Inhibition of beta-lactamase IMP-1 (unknown origin) expressed in Escherichia coli LZ2310 assessed as potentiation of ceftazidime antibacterial activity by measuring ceftazidime induced diameter of inhibition zone at 40 uM incubated for 18 hrs by disk diffusion method (reference value: 9 mm). An outline of the steps:
as §4

Assay [13] is described as follows: Inhibition of beta-lactamase NDM1 (unknown origin) expressed in Escherichia coli BL21(DE3) using cefotaxime/nitrocefin as substrate by measuring substrate hydrolysis by spectrophotometric analysis. The method, boiled down:
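His-tagged enzyme from E. coli BL21(DE3) pET-15b, affinity-purified, 1-70 nM final. Reporter substrate 120 μM cefotaxime (260 nm) or 100 μM nitrocefin (482 nm), 30 °C, 50 mM HEPES pH 7.5. Inhibitor 0.5–1,000 μM final; competitive Ki from v0/vi vs [I] slope or Dixon plot. Triplicate.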

Assay [14] is described as follows: Inhibition of beta-lactamase L1 (unknown origin) expressed in Escherichia coli BL21(DE3) using nitrocefin as substrate by measuring substrate hydrolysis preincubated for 30 mins by spectrophotometric analysis. The method, boiled down:
as §3

Assay [15] can be described thus: Inhibition of beta-lactamase NDM1 (unknown origin) expressed in Escherichia coli BL21(DE3) using cefotaxime/nitrocefin as substrate by measuring substrate hydrolysis at 100 uM by spectrophotometric analysis.
Assay [16] can be described thus: Inhibition of beta-lactamase NDM1 (unknown origin) expressed in Escherichia coli BL21(DE3) using cefotaxime/nitrocefin as substrate by measuring substrate hydrolysis at 200 uM by spectrophotometric analysis.
A short description of assay [17]: Inhibition of beta-lactamase VIM2 (unknown origin) expressed in Escherichia coli BL21(DE3) using imipenem as substrate by measuring substrate hydrolysis at 100 uM by spectrophotometric analysis. The method, boiled down: as §1
The nature of assay [18]: Inhibition of beta-lactamase L1 (unknown origin) expressed in Escherichia coli BL21(DE3) using nitrocefin as substrate by measuring substrate hydrolysis at 200 uM preincubated for 30 mins by spectrophotometric analysis.
A short description of assay [19]: Inhibition of beta-lactamase VIM-4 (unknown origin) expressed in Escherichia coli LZ2310 assessed as potentiation of ampicillin antibacterial activity by measuring ampicillin induced diameter of inhibition zone at 40 uM incubated for 18 hrs by disk diffusion method (reference value: 6 mm). An outline of the steps: as §4
Assay [20] is described as follows: Inhibition of beta-lactamase VIM2 (unknown origin) expressed in Escherichia coli BL21(DE3) using imipenem as substrate by measuring substrate hydrolysis at 200 uM by spectrophotometric analysis. The method, boiled down: as §1
Assay [21] is described as follows: Inhibition of beta-lactamase IMP-1 (unknown origin) expressed in Escherichia coli BL21(DE3) using imipenem as substrate by measuring substrate hydrolysis by spectrophotometric analysis. An outline of the steps:
as §1

Assay [22] is described as follows: Inhibition of beta-lactamase VIM2 (unknown origin) expressed in Escherichia coli BL21(DE3) using imipenem as substrate by measuring substrate hydrolysis by spectrophotometric analysis. The method, boiled down: as §1

The structures appear in SMILES notation. The source made the active and inactive calls. No cut-off for these calls is given here.

Regarding `Oc1ccc(/C=N/n2c(CC(c3ccccc3)c3ccccc3)n[nH]c2=S)c(O)c1`, the inhibition result in assay [1], in assay [3], in assay [4] and in assay [6] was “inactive” in each case. The inhibition in assay [2] and in assay [5] was 35% in each case.

On to `O=C(O)c1ccccc1/C=N/n1c(C(c2ccccc2)c2ccccc2)n[nH]c1=S`, for which the values for the inhibition zone (IZ) in assay [7], in assay [8] and in [12] were 15 mm, 14 mm and 9 mm, respectively. The Ki in assay [9] turned out to be 9 µM; in assay [10] it was 13 µM; in assay [13], 4.1 µM; in assay [14], 0.1 µM. Further, the inhibition entry in [2] and in assay [11] was “inactive” throughout.

`Oc1ccc(/C=N/n2c(COc3ccc4ccccc4c3)n[nH]c2=S)c(O)c1`: the inhibition entry in assay [1], in assay [3], in assay [15] and in assay [16] was “inactive” each time. Also, the inhibition stood at 33% in assay [2], 40% in [5], 60% in assay [6] and 30% in assay [17].

In the case of `Cc1ccccc1-c1n[nH]c(=S)n1/N=C/c1ccccc1O`, the inhibition result in assay [1], in assay [18], in assay [3], in [15], in [5] and in assay [16] was “inactive” each time. Besides, the figures for the inhibition in [2], in assay [6] and in [17] were 41%, 38% and 62%, respectively.

In the case of `S=c1[nH]nc(-c2cc(Cl)cc(Cl)c2)n1/N=C/c1ccc(OCc2ccccc2)cc1`, the Ki in assay [9] amounted to 0.6 µM; in assay [21], 0.1 µM; in [14] it was 18 µM. For the same molecule, the inhibition entry in assay [1], in assay [3], in [20] and in assay [17] was “inactive” throughout. The inhibition zone (IZ) is 6 mm in assay [19] and 9 mm in assay [12].

Consider `Oc1ccc(/C=N/n2c(Cc3ccccc3)n[nH]c2=S)c(O)c1`, for which the inhibition result in assay [1], in [3], in [15] and in [16] was “inactive” in each case. For the same molecule, the inhibition in assay [2] worked out at 37%; in assay [5] it was 46%; in assay [6], 47%; in assay [17], 30%.

Consider `O=C(O)c1ccccc1/C=N/n1c(-c2ccncc2)n[nH]c1=S`, for which the inhibition result in assay [1] and in assay [3] was “inactive” throughout. Moreover, the inhibition in assay [2] came out at 45%; in [5], 32%; in assay [16] it was 50%; in [6] it was 73%.

In the case of `O=C(O)c1ccccc1/C=N/n1c(-c2ccccn2)n[nH]c1=S`, the inhibition result in assay [1], in assay [18], in assay [2], in assay [3], in assay [20] and in [5] was “inactive” in each case. The inhibition result in [11] and in [17] was “inactive” in each case. For the same molecule, the results for the inhibition in [16] and in assay [6] were 60% and 62%, respectively.

On to `Oc1ccc(/C=N/n2c(-c3cccc4ccccc34)n[nH]c2=S)c(O)c1`, for which the figures for the inhibition zone (IZ) in assay [19] and in assay [12] were 6 mm and 10 mm, respectively. For the same molecule, the inhibition result in assay [15], in assay [20], in [16] and in assay [17] was “inactive” in each case. In addition, the figures for the Ki in assay [10], in assay [21] and in [14] were 4 µM, 10 µM and 2 µM, respectively. Also, in assay [6], the inhibition came out at 32%.

Turning to `S=c1[nH]nc(-c2ccccc2)n1/N=C/c1ccccc1`, the inhibition result in [1], in assay [18], in assay [3], in assay [15], in assay [20] and in assay [4] was “inactive” each time. Also, the inhibition result in assay [5], in assay [16], in assay [6] and in [17] was “inactive” in each case. In assay [2], the inhibition worked out at 60%.

In the case of `Cc1ccccc1-c1n[nH]c(=S)n1/N=C/c1cccc(-c2cccc(C(=O)O)c2)c1`, the results for the inhibition zone (IZ) in assay [8], in [19] and in [12] were 14 mm, 6 mm and 9 mm, respectively. Besides, the Ki in assay [9] came out at 0.3 µM; in assay [10], 40 µM; in assay [22] it was 1.1 µM; in [21], 9 µM; in assay [14], 0.9 µM. In addition, the inhibition entry in assay [15] and in assay [16] was “inactive” each time.

With `Oc1ccc(/C=N/n2c(-c3ccc(Cl)cc3)n[nH]c2=S)c(O)c1`, the inhibition zone (IZ) in [7] was determined as 15 mm. For the same molecule, the inhibition result in assay [1] and in assay [3] was “inactive” each time. Moreover, the inhibition in assay [2] is 67%; in [5], 54%; in assay [6], 63%. The Ki in assay [13] came to 3.1 µM.
